According to ChEMBL document CHEMBL1132370, “8,11-dihydroxy-6-[(aminoalkyl)amino]-7H-benzo[e]perimidin-7-ones with activity in multidrug-resistant cell lines: synthesis and antitumor evaluation” (J Med Chem, 1999):
Values joined by “and” are separate entries in the source; they are usually repeats but may differ in a detail not shown here. Equal entries are not always repeated.

Key:
[1] = system: Mus musculus; assay: Long-term survivors when compound was tested for in vivo antileukemic activity towards P388 Murine Leukemia at dose of 10.0 mg/kg tested in 18 animals; assay type: functional
[2] = system: Mus musculus; assay: Long-term survivors when compound was tested for in vivo antileukemic activity towards P388 Murine Leukemia at dose of 1.0 mg/kg tested in 12 animals; assay type: functional
[3] = system: K562; assay: Compound was tested in vitro for cytotoxicity against sensitive cell line K562S (72 hr exposure to compound); settings: Homo sapiens, K562, 72 h
[4] = system: Mus musculus; assay: Antileukemic activity expressed as number of toxic deaths/total number of mice at dose 22.5 mg/kg tested in 6 animals; assay type: functional
[5] = system: Mus musculus; assay: Tumor volume inhibition administered iv at a dose of 20 mg/kg to nude mice bearing sc Human colon carcinoma Xenografts; assay type: functional
In short: (§1)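 Swiss nude athymic mice carrying tumor fragments grafted sc in both flanks, 4–5 mice (8–10 tumors) per group. Tumor lines kept by sc passage. Dosing iv once weekly for 3 doses, starting at mean tumor volume ca. 80–100 mm3 (A2780, HT29/Mx: days 4, 11, 18; A2780/Dx: days 7, 14, 21). Diameters measured twice weekly; TV = d²×D/2. %TVI treated vs control assessed 3–10 days after last dose.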

[6] = system: Mus musculus; assay: In vivo antileukemic activity towards P388 Murine Leukemia at a dose of 20.0 mg/kg; assay type: functional
[7] = system: Mus musculus; assay: Tumor volume inhibition administered iv at a dose of 6.7 mg/kg to nude mice bearing sc Human A2780/Dx Xenografts; assay type: functional, A2780 ADR; in short: as §1
[8] = system: Mus musculus; assay: In vivo antileukemic activity towards P388 Murine Leukemia at a dose of 30.0 mg/kg; assay type: functional
[9] = system: HT-29; assay: Percent inhibition at G2/M phase of cell cycle at a dose of 100n g/mL after 72 hours of induction in HT-29 cell line; assay type: functional, Homo sapiens
In short: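 HT29 or HT29/Mx cells were treated for 72 h, then fixed in 70% ice-cold ethanol. Cells were stained with PBS containing 30 μg/mL propidium iodide and 66 units/mL RNase A, and DNA content was measured by flow cytometry on at least 10^4 cells to give G1, S and G2/M fractions.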

[10] = system: HT-29; assay: Percent inhibition at G2/M phase of cell cycle at a dose of 25 ng/mL after 72 hours of induction in HT-29 cell line; assay type: functional; settings: Homo sapiens, HT-29, 72 h
In short: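 HT29 and mitoxantrone-resistant HT29/Mx colon adenocarcinoma monolayers in McCoy's 5A with 10% FBS and 1% 1 M Hepes, 37 °C, 5% CO2. Drug exposure 72 h. Cells then fixed in 70% ice-cold ethanol, washed twice and resuspended in PBS with 30 μg/mL propidium iodide and 66 units/mL RNase A. At least 10^4 cells per sample read for DNA content by flow cytometry. G1/S/G2M fractions reported as percentages.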

[11] = system: Mus musculus; assay: In vivo antileukemic activity towards P388 Murine Leukemia at a dose of 2.5 mg/kg; assay type: functional

In the case of CN(C)CCNc1ccc2ncnc3c2c1C(=O)c1c(O)ccc(O)c1-3, the LTS [1] is reported as 0, the LTS [2] is reported as 0 and the IC50 [3] is reported as 5.56 nM. For the same compound, the Toxic deaths [4] was 1, the TVI [5] was 22% and the “T/C (ratio of treated to control)” value [6] was 205% and 207%. For the same compound, the TVI [7] was 46%, the “T/C (ratio of treated to control)” value [8] was 171% and the Inhibition [9] was 57%. For the same compound, the inhibition at 0.025 µg/mL [10] was 29% and the “T/C (ratio of treated to control)” value [11] was 145%.
